The source made the active and inactive calls. The calls are words filed in the database; no cut-off is given here.
Assays:
[1] = Area under the curve after intravenous administration at a dose of 2 umol/kg; format: ADME; settings: in vivo
[2] = Maximum concentration in plasma after administration of 10 umol/kg dose perorally; format: ADME, organism-based; parameters: dose 10 umol/kg, route oral; settings: po
Procedure, shortened: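 Male Sprague-Dawley rats starved 18 h, dosed orally. Blood samples over up to 12 h, drug quantified by GC/MS against internal standard (2–1000 pmol/mL standard curve). Cmax read from concentration–time curve; SEM, n = 4–6.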

[3] = Maximum concentration in plasma after administration of 2 umol/kg dose intravenously; format: ADME, organism-based; parameters: dose 2 umol/kg, route intravenous; settings: iv
[4] = Bioavailability in rats after 5 mg/kg (i.v.) and 40 mg/kg (p.o.) administration; format: ADME, organism-based; settings: rat, in vivo, po
Procedure, shortened: (§1)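 Male Sprague-Dawley rats; oral group starved 18 h, compared with iv dosing. Blood sampled up to 12 h, levels by GC/MS. Absolute oral availability F (po/iv) from ratio of AUCs of blood concentration–time curves, po n = 5, iv n = 3.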

[5] = Time taken to reach maximum concentration after administration of 10 umol/kg dose perorally; format: ADME, organism-based; settings: in vivo, po
Procedure, shortened: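 Male Sprague-Dawley rats, starved 18 h for the oral arm, dosed iv or po. Blood sampled at intervals up to 12 h. Compound measured by GC/mass spectrometry against an internal standard, with a standard curve over 2–1000 pmol/mL in blank blood. tmax read from concentration–time curves, n = 4–6.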

[6] = Time taken to reach maximum concentration after administration of 2 umol/kg dose intravenously; format: ADME, organism-based; settings: in vivo, iv
[7] = molecular target: D(2) dopamine receptor (Rattus norvegicus, UniProt P61169); assay: Displacement of the radioligand [3H]spiperone from D2 receptor
Chain of D(2) dopamine receptor (P61169 whole entry): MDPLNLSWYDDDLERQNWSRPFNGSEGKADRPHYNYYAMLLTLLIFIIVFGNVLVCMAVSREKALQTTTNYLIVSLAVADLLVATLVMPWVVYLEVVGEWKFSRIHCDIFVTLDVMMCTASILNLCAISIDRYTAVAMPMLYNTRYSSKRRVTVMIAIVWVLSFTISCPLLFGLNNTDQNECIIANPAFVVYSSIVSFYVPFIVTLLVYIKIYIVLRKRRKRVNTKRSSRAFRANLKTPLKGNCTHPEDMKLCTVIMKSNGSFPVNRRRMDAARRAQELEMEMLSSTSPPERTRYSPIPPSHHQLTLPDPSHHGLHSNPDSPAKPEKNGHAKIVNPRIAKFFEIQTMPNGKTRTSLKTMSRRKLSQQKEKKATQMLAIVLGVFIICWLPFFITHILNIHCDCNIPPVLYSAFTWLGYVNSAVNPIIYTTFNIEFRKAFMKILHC
Procedure, shortened: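 Rat striatal membranes in 50 mM potassium phosphate buffer, incubated with 0.5 nM [3H]spiperone (3 mg tissue) 10 min at 37 °C. Nonspecific binding defined with 10 μM 6,7-ADTN. IC50 converted to Ki by Cheng–Prusoff; 3–7 experiments, each concentration in triplicate.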

[8] = tested on: Rattus norvegicus; assay: Ratio of the 5HTP-accumulation decrease in limbic regions of oral to that of sc administration; format: functional, Limbic system
Procedure, shortened: (§2)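 Ratio of ED50 for decrease of limbic 5-HTP accumulation after oral versus sc dosing in reserpine-pretreated rats; 5-HTP measured by HPLC with electrochemical detection.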

[9] = species on record: Rattus norvegicus; assay: The concentration yielding a half maximal decrease of the 5-HTP was determined in rat brain striatum; format: functional
Procedure, shortened: (§3)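 Reserpine-pretreated (5 mg/kg sc, 18 h) male Sprague-Dawley rats, 200–300 g; compounds in saline given sc. DOPA and 5-HTP in limbic system, striatum and hemispheres measured by HPLC with electrochemical detection. Dose–response curves of 4–6 doses (n = 4) per area, fitted to variable-slope sigmoid on log data to give ED50.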

[10] = tested on: Rattus norvegicus; assay: The concentration yielding a half maximal decrease of the DOPA was determined in rat brain hemispheres; inactive at 3.1 umol/kg; format: functional, organism-based; procedure, shortened: as §3
[11] = tested on: Rattus norvegicus; assay: The concentration yielding a half maximal decrease of the DOPA was determined in rat brain striatum; inactive at 3.1 umol/kg; format: functional, organism-based
[12] = species on record: Rattus norvegicus; assay: The concentration yielding a half maximal decrease of the 5-HTP was determined in rat brain hemispheres; format: functional; procedure, shortened: as §3
[13] = species on record: Rattus norvegicus; assay: The concentration yielding a half maximal decrease of the 5-HTP was determined in rat limbic system; format: functional; procedure, shortened: as §3
[14] = species on record: Rattus norvegicus; assay: Log concentration to inhibit 5-HTP accumulation was determined in rat brain hemispheres; format: functional; procedure, shortened: as §3
[15] = species on record: Rattus norvegicus; assay: Log concentration to inhibit 5-HTP accumulation was determined in rat limbic system; format: functional; procedure, shortened: as §3
[16] = Half life in plasma after administration of 2 umol/kg dose perorally; format: ADME, organism-based; settings: po
[17] = species on record: Rattus norvegicus; assay: Log concentration to inhibit 5-HTP accumulation was determined in rat brain striatum; format: functional; procedure, shortened: as §3
[18] = tested on: Rattus norvegicus; assay: The concentration yielding a half maximal decrease of the DOPA was determined in rat limbic system; inactive at 3.1 umol/kg; format: functional, organism-based
[19] = tested on: Rattus norvegicus; assay: Motor activity was measured by motility testing on injecting the compound subcutaneously into rats at the dose of 0.02 umol/kg (1a) and 3.5 umol/kg (1b)
[20] = Bioavailability in rat (dose 10 uM/kg); format: ADME, organism-based; settings: in vivo; procedure, shortened: as §1
[21] = Half life in plasma after administration of 2 umol/kg dose intravenously; format: ADME, organism-based; settings: iv
[22] = tested on: Rattus norvegicus; assay: Motor activity was measured by motility testing on injecting the compound subcutaneously into rats at the dose of 12.5 umol/kg; format: functional
Procedure, shortened: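 Rats given reserpine 5 mg/kg sc 18 h beforehand, then test compound sc in neck (n = 4). Placed singly in photocell motility meters straight after dosing; counts recorded for 30 min, gross behaviour observed throughout. Value as counts/30 min with SEM.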

[23] = tested on: Rattus norvegicus; assay: Ratio of the 5HTP-accumulation decrease in limbic regions after sc and po administration at 10 umol/kg; format: functional, Limbic system; procedure, shortened: as §2
[24] = tested on: Rattus norvegicus; assay: The concentration yielding a half maximal decrease of the DOPA was determined in rat brain hemispheres; inactive at 12.5 umol/kg; format: functional, organism-based; procedure, shortened: as §3
[25] = tested on: Rattus norvegicus; assay: The concentration yielding a half maximal decrease of the DOPA was determined in rat brain striatum; inactive at 12.5 umol/kg; format: functional, organism-based
[26] = species on record: Rattus norvegicus; assay: The concentration yielding a half maximal decrease of the DOPA was determined in rat limbic system; format: functional
[27] = species on record: Rattus norvegicus; assay: Log concentration to inhibit DOPA accumulation was determined in rat limbic system; format: functional; procedure, shortened: as §3

Row | Structure (SMILES) | AUC [1] | Cmax [2] | Cmax [3] | Tmax [5] | Tmax [6] | Ki [7] | ED50 [9] | ED50 [12] | ED50 [13] | pED50 [14] | pED50 [15] | pED50 [17] | further results
1 | CCCN(CCC)[C@@H]1CCc2ccc3[nH]cc(C=O)c3c2C1 | 431 pM/kg | 108 nM | 712 nM | 150 min | 2 min | 382 nM | 0.12 µmol/kg | 0.45 µmol/kg | 0.072 µmol/kg | 6.34 | 7.14 | 6.91 | bioavailability [4]: 46%; ED50 [8]: 15%; ED50 [10]: inactive; ED50 [11]: inactive; half-life [16]: 90 min; ED50 [18]: inactive; Counts/30 min [19]: 162
2 | CCCN(CCC)[C@H]1CCc2ccc3[nH]cc(C=O)c3c2C1 | 607 pM/kg | 606 nM | 849 nM | 48 min | 2 min | 3590 nM | 0.052 µmol/kg | 0.032 µmol/kg | 0.11 µmol/kg | 7.49 | 6.94 | 8.28 | bioavailability [20]: 72%; half-life [21]: 60 min; Counts/30 min [22]: 413; ED50 [23]: 18%; ED50 [24]: inactive; ED50 [25]: inactive; ED50 [26]: 4.33 µmol/kg; pED50 [27]: 5.36
